Holding throughout (assay type): cell-based
Assay [1] addresses T1, Peroxisomal multifunctional enzyme type 2 (Homo sapiens) (UniProt P51659).
T1 sequence (whole entry): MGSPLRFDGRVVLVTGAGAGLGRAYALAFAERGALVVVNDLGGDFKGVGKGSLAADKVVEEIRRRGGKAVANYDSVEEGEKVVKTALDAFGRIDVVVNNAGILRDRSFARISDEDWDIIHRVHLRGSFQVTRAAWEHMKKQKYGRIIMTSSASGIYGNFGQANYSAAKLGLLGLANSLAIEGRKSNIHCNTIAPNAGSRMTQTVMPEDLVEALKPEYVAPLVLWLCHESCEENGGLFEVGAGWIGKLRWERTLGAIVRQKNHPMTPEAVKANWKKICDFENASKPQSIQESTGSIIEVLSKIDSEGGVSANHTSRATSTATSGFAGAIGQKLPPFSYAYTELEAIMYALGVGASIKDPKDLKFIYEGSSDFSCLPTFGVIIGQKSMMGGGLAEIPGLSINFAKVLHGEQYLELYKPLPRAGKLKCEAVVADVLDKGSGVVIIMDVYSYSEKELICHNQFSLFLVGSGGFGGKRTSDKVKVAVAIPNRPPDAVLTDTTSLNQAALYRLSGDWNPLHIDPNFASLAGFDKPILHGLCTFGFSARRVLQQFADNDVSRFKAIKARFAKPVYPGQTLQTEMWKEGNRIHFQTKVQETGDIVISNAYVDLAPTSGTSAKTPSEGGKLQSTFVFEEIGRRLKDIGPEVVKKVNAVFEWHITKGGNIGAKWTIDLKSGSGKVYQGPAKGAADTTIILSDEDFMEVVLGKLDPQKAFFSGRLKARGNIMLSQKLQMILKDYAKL
The experiment in a line: Binding affinity to 17beta-HSD4 in human PC3 cells at 200 nM by affinity chromatography analysis. The note with it: PC-3.

For assay [2], the target named is T2, Peroxisomal multifunctional enzyme type 2 (Mus musculus) (UniProt P51660).
T2 sequence (whole entry): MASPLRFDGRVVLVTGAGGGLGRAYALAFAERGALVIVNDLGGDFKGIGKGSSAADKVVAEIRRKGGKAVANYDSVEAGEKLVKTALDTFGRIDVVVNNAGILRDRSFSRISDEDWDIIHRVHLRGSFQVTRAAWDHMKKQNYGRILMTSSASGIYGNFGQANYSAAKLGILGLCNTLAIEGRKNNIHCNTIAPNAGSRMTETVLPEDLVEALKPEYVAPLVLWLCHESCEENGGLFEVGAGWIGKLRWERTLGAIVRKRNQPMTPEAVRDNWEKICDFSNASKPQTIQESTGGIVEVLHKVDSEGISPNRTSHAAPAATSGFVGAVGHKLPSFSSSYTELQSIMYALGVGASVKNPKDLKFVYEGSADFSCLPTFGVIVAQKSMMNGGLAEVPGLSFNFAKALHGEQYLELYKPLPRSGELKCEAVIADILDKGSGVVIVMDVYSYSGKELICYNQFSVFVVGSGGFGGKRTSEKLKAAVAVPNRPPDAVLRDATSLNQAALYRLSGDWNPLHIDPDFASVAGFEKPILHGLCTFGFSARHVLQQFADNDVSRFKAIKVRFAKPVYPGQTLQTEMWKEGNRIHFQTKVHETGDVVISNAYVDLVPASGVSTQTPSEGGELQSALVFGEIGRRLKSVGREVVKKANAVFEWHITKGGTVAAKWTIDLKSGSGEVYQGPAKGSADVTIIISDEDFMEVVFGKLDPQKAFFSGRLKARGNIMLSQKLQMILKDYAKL
Briefly: Binding affinity to 17beta-HSD4 in mouse LPS-treated RAW264.7 cells at 200 nM after 2 hrs by MALDI mass spectrometry analysis.

Assay [3] deals with T3, 3-oxo-5-alpha-steroid 4-dehydrogenase 1 (Homo sapiens) (UniProt P18405).
T3 sequence (whole entry): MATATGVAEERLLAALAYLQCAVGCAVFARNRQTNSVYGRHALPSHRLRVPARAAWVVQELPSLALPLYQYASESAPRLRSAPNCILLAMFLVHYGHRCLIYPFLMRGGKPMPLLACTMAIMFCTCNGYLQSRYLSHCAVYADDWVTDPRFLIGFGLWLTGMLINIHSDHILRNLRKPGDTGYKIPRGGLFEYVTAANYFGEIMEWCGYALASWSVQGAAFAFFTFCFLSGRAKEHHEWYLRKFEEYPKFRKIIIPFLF
The experiment in a line: Binding affinity to S5A1 in human PC3 cells at 200 to 600 nM by affinity chromatography analysis. The conditions noted are these: PC-3.

Assay [4] concerns the target T2, Peroxisomal multifunctional enzyme type 2 (Mus musculus). Briefly: Binding affinity to 17beta-HSD4 in mouse LPS-treated RAW264.7 cells at 200 nM by Western blot analysis. The method, boiled down: (§1)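 Streptavidin affinity pull-down was run side by side in lysates from LPS-treated and untreated mouse Raw264.7 macrophages. Biotin, biotinylated β-sitosterol or biotinylated cholesterol was used at 200 nM for 17β-HSD4 and 600 nM for E-Syt1. Probe incubation with lysate was 2 h, followed by overnight streptavidin agarose capture.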
(In general: In western blotting, separated proteins are transferred to a membrane and probed.)

Assay [5] shares this target. The experiment in a line: Binding affinity to 17beta-HSD4 in mouse RAW264.7 cells at 200 nM after 2 hrs by MALDI mass spectrometry analysis. An outline of the steps:
as §1

For assay [6], the target named is T4, Extended synaptotagmin-1 (Mus musculus) (UniProt Q3U7R1).
T4 sequence (whole entry): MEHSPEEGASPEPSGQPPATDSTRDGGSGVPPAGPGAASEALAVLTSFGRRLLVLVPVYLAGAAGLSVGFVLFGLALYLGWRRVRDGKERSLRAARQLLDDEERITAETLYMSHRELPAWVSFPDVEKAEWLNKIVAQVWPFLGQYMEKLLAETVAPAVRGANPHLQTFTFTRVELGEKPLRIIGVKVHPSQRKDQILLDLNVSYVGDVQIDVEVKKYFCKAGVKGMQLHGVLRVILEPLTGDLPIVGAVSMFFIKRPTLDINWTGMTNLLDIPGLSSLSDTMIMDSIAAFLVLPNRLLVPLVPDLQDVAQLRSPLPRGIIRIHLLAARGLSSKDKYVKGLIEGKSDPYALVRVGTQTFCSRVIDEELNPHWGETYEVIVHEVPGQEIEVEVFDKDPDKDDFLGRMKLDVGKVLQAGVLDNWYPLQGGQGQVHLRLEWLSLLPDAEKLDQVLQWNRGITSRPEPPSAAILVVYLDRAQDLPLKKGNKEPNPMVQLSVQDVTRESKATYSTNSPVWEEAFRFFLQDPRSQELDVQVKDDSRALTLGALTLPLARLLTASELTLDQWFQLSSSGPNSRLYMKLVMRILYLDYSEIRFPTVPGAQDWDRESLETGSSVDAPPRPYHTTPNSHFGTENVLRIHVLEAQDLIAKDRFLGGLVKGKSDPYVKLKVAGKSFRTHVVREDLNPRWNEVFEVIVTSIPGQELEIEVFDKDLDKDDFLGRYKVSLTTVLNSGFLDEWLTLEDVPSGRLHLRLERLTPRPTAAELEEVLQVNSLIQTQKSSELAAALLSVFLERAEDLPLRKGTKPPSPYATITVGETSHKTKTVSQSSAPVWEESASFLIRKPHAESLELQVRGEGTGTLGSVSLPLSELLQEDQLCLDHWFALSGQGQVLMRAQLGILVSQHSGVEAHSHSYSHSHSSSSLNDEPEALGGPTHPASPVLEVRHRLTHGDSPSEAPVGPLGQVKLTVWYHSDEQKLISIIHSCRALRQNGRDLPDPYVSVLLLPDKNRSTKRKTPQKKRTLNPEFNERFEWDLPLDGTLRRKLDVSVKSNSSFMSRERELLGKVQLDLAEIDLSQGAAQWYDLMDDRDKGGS
The experiment in a line: Binding affinity to E-Syt1 in mouse LPS-treated RAW264.7 cells at 600 nM after 2 hrs by MALDI mass spectrometry analysis.

Assay [7] concerns the target T5, Extended synaptotagmin-1 (Homo sapiens) (UniProt Q9BSJ8).
T5 sequence (whole entry): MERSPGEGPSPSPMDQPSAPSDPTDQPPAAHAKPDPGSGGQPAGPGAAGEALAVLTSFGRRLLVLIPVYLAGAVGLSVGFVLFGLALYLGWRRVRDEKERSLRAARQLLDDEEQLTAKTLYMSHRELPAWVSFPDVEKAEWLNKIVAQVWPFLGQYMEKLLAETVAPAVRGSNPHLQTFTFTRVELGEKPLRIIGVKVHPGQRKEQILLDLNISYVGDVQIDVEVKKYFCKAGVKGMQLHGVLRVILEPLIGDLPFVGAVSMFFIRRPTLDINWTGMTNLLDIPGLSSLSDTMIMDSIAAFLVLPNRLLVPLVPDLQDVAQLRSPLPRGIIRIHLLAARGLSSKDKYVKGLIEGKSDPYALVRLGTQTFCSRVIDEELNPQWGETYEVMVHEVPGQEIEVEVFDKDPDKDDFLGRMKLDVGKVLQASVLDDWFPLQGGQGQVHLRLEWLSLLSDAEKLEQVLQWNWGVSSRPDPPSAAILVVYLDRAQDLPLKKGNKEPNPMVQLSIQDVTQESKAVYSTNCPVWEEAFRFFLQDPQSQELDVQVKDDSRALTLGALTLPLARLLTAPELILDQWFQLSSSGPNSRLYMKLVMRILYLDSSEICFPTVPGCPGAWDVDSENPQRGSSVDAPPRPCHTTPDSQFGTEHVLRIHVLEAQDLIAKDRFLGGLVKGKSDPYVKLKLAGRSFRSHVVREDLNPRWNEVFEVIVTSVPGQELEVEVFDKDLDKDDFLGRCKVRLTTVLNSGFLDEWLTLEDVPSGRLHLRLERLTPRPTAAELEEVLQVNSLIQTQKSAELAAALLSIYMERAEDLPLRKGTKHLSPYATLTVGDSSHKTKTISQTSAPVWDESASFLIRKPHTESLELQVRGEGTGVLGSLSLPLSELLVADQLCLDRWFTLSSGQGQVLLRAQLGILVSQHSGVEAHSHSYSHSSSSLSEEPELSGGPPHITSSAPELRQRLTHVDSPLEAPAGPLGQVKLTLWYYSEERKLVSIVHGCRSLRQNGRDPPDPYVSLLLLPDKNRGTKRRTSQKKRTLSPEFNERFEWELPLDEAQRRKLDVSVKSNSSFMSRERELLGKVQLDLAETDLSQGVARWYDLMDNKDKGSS
The experiment in a line: Binding affinity to E-Syt1 in human DU145 cells at 600 nM by affinity chromatography analysis. The conditions noted are these: DU-145.

Assay [8] concerns the target T1, Peroxisomal multifunctional enzyme type 2 (Homo sapiens). Briefly: Binding affinity to 17beta-HSD4 in human DU145 cells at 200 nM by affinity chromatography analysis. The conditions noted are these: DU-145.
For assay [9], the target named is T3, 3-oxo-5-alpha-steroid 4-dehydrogenase 1 (Homo sapiens). The experiment in a line: Binding affinity to S5A1 in human DU145 cells at 200 to 600 nM by affinity chromatography analysis. The note with it: DU-145.
Assay [10] addresses T4, Extended synaptotagmin-1 (Mus musculus). The experiment in a line: Binding affinity to E-Syt1 in mouse LPS-treated RAW264.7 cells at 600 nM by Western blot analysis. The method, boiled down:
as §1

The target is the same in assay [11]. The experiment in a line: Binding affinity to E-Syt1 in mouse RAW264.7 cells at 600 nM after 2 hrs by MALDI mass spectrometry analysis. An outline of the steps:
as §1

For assay [12] the target is unchanged. The experiment in a line: Binding affinity to E-Syt1 in mouse RAW264.7 cells at 600 nM by Western blot analysis. An outline of the steps:
as §1

For assay [13], the target named is T5, Extended synaptotagmin-1 (Homo sapiens). The experiment in a line: Binding affinity to E-Syt1 in human PC3 cells at 600 nM by affinity chromatography analysis. The note with it: PC-3.
The target of assay [14] is T2, Peroxisomal multifunctional enzyme type 2 (Mus musculus). Briefly: Binding affinity to 17beta-HSD4 in mouse RAW264.7 cells at 200 nM by Western blot analysis. The method, boiled down: as §1

Calls of active or inactive are those of the source. The calls are words filed in the database; no cut-off is given here.

Take `CC[C@H](CC[C@@H](C)[C@H]1CC[C@H]2[C@@H]3CC=C4C[C@@H](OCc5cn(CCOCCOCCOCCNC(=O)CCCC[C@@H]6SC[C@@H]7NC(=O)N[C@@H]76)nn5)CC[C@]4(C)[C@H]3CC[C@]12C)C(C)C`: the outcome in assay [1], in [2], in [4], in assay [5], in assay [6] and in [7] was Active. In addition, the outcome in assay [8], in assay [10], in [11], in [12], in [13] and in assay [14] was Active. Also, the result in [3] and in assay [9] was inactive.
With `CC(C)CCC[C@@H](C)[C@H]1CC[C@H]2[C@@H]3CC=C4C[C@@H](OCc5cn(CCOCCOCCOCCNC(=O)CCCC[C@@H]6SC[C@@H]7NC(=O)N[C@@H]76)nn5)CC[C@]4(C)[C@H]3CC[C@]12C`, the result in [1], in [4], in assay [8] and in assay [14] was Active. Moreover, the outcome in assay [3] and in assay [9] was inactive.

The values above are taken from ChEMBL document CHEMBL3621130, “Identification and characterization of β-sitosterol target proteins” (Bioorg Med Chem Lett, 2015).
